Measurements taken from ChEMBL document CHEMBL2034936, “Discovery and extensive in vitro evaluations of NK-HDAC-1: a chiral histone deacetylase inhibitor as a promising lead” (J Med Chem, 2012).
Values after ≈ are worked out from the molar mass of the structure shown. Active and inactive are the calls of the source. No cut-off for these calls is given here.

Legend:
BT-549 = test: cells; format: functional; conditions: Homo sapiens, BT-549, 72 h
SK-OV-3 = test: cells; format: functional; conditions: Homo sapiens, SK-OV-3, 72 h
HT-29 = test: Growth inhibition of human HT-29 cells after 72 hrs by MTS assay; format: functional; conditions: HT-29, 72 h
UACC-257 = test: cells; format: functional; conditions: Homo sapiens, UACC-257, 72 h
[1] = Half life in artificial intestinal fluid; format: physicochemical
SNB-19 = test: cells; format: functional; conditions: Homo sapiens, SNB-19, 72 h
MDA-MB-468 = test: cells; format: functional; conditions: Homo sapiens, MDA-MB-468, 72 h
HOP-92 = test: cells; format: functional; conditions: Homo sapiens, HOP-92, 72 h
[2] = target: Histone deacetylase (Homo sapiens) (UniProt Q13547+O15379+Q9UBN7+Q92769+Q9UQL6+Q8WUI4+Q9BY41+Q96DB2+P56524+Q9UKV0+Q969S8); test: Inhibition of HDAC in human MDA-MB-231 cells assessed as stimulation of histone H3 acetylation at 5 uM incubated for 24 hrs by Western blot; format: cell-based
In short: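 MDA-MB-231 cells in 35-mm dishes, dosed 24 h at graded concentrations, then trypsinized and PBS-washed. Lysed in RIPA (50 mM Tris-HCl pH 7.5, protease and phosphatase inhibitors) for 30 min at 4 °C, then cleared at 12,000g. Lysate, 60 μg protein by BCA, run on SDS-PAGE and PVDF. Blotted with anti-acetyl-histone H3 and HRP anti-rabbit, read by ECL.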

[3] = Solubility in pH 7.4 PBS buffer; format: physicochemical
Cytochrome P450 3A4 = Cytochrome P450 3A4 (Homo sapiens, UniProt P08684); test: Inhibition of human CYP3A4; format: ADME
Cytochrome P450 3A4, sequence (P08684 whole entry): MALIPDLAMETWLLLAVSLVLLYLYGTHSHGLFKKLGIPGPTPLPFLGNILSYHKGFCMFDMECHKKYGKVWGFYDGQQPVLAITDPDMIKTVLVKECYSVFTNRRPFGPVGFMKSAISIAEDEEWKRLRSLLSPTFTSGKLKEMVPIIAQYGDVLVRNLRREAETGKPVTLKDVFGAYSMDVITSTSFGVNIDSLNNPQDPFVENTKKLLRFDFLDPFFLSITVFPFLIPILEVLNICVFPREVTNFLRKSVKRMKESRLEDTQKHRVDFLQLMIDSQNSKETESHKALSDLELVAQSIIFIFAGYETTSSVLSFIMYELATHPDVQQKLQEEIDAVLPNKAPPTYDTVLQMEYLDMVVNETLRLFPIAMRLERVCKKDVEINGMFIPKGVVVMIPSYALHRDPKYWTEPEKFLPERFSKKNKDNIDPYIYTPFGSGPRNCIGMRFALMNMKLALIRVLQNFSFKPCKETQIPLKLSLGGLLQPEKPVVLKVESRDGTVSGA

A549 = test: cells; format: functional; conditions: Homo sapiens, A549, 72 h
Malme-3M = test: cells; format: functional; conditions: Homo sapiens, 72 h
NCI-H23 = test: cells; format: functional; conditions: Homo sapiens, NCI-H23, 72 h
HCT-116 = test: Growth inhibition of human HCT116 cells after 72 hrs by MTS assay; format: functional; conditions: HCT-116, 72 h
EKVX = test: cells; format: functional; conditions: Homo sapiens, 72 h
SW-620 = test: cells; format: functional; conditions: Homo sapiens, SW-620, 72 h
MCF7 = test: cells; format: functional; conditions: Homo sapiens, MCF7, 48 h
IGROV-1 = test: cells; format: functional; conditions: Homo sapiens, IGROV-1, 72 h
NCI-H522 = test: cells; format: functional; conditions: Homo sapiens, NCI-H522, 72 h
OVCAR-4 = test: cells; format: functional; conditions: Homo sapiens, OVCAR-4, 72 h
SK-MEL-28 = test: cells; format: functional; conditions: Homo sapiens, SK-MEL-28, 72 h
MDA-MB-435 = test: cells; format: functional; conditions: Homo sapiens, MDA-MB-435, 72 h
SF-268 = test: cells; format: functional; conditions: Homo sapiens, SF-268, 72 h
RXF 393 = test: cells; format: functional; conditions: Homo sapiens, RXF 393, 72 h

CC(C)[C@@H](c1nc2ccccc2o1)n1cc(/C=C/C(=O)NO)nn1
GI50 (BT-549): 52 nM
GI50 (SK-OV-3): 140 nM
GI50 (HT-29): 79 nM
GI50 (UACC-257): 88 nM
half-life [1]: > 1440 min
GI50 (SNB-19): 430 nM
GI50 (MDA-MB-468): 150 nM
GI50 (HOP-92): 10 nM
histone H3 acetylation activity (active/not active) [2]: Active
solubility [3]: 20 µg/mL (≈ 61.1 µM)
INH (Cytochrome P450 3A4): 31.9 µM
GI50 (A549): 160 nM
GI50 (Malme-3M): 16 nM
GI50 (NCI-H23): 140 nM
GI50 (HCT-116): 38 nM
GI50 (EKVX): 240 nM
GI50 (SW-620): 130 nM
GI50 (MCF7): 180 nM
GI50 (IGROV-1): 56 nM
GI50 (NCI-H522): 13 nM
GI50 (OVCAR-4): 700 nM
GI50 (SK-MEL-28): 220 nM
GI50 (MDA-MB-435): 91 nM
GI50 (SF-268): 330 nM
GI50 (RXF 393): 180 nM
